According to ChEMBL document CHEMBL3286169, “Development of inhibitors of heterotrimeric Gαi subunits” (Bioorg Med Chem, 2014):
Active and inactive are the calls of the source. The rule behind the calls is not given here. Peptide text beside a SMILES is read from it.

Assays:
[1] = target: T1, Guanine nucleotide-binding protein G(q) subunit alpha (Homo sapiens) (UniProt P50148); experiment: Binding affinity to Galphaq (unknown origin) expressed in baculovirus-infected insect Hi5 cells assessed as inhibition of BODIPY FL GTPgammaS binding by measuring fluorescence reduction at 30 to 300 uM preincubated for 30 mins followed by BODIPY FL GTPgammaS addition measured for 60 mins by real time nucleotide exchange assay relative to vehicle-treated control; settings: BTI-TN-5B1-4
T1 sequence (whole entry): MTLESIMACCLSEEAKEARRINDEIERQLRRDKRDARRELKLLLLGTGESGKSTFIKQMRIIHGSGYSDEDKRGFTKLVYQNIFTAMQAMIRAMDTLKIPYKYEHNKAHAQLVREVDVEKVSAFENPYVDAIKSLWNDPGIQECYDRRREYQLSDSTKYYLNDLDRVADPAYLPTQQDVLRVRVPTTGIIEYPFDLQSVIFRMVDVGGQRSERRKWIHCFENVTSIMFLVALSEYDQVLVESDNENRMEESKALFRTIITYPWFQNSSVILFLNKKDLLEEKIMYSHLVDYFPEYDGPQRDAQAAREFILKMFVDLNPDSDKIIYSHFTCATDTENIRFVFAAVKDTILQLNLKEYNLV
Procedure, shortened: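 Gαq was partially purified from baculovirus-infected Hi5 insect cells (5 × MOI, 48 h). 600 nM protein was preincubated 30 min with compound (DMSO ≤1% v/v final) in 10 mM HEPES, 100 mM NaCl, 5 mM MgCl2, 0.1 mM EDTA, pH 7.4. Exchange was started with 250 nM BODIPY FL GTPγS. Endpoint at 60 min vs vehicle; triplicates, three experiments.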

[2] = target: Guanine nucleotide-binding protein G(i) subunit alpha-1 (Homo sapiens) (UniProt P63096); experiment: Binding affinity to human Galphai1 expressed in Escherichia coli BL21 assessed as inhibition of [35S]GTPgammaS binding preincubated for 20 mins followed by [35S]GTPgammaS addition measured for 30 mins by liquid scintillation counting analysis; format: functional
Procedure, shortened: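 Human Gαi1 was expressed from pPAL7 (Profinity eXact construct) in E. coli BL21 and affinity purified. 100 nM Gαi1 was preincubated 20 min at 24 °C with peptide, then 0.5 μM [35S]GTPγS was added for 30 min at 24 °C, in duplicate. Filtration on nitrocellulose was followed by washes in cold Tris/MgCl2/EDTA buffer pH 7.4 and scintillation counting. Nonspecific binding was taken with 100 μM GTPγS; results are percent of specific binding without peptide.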

[3] = tested on: HEK293; experiment: Cytotoxicity against HEK293 GloSensor cells transfected with Galphai1 coupled with alpha-2 adrenoceptor assessed as effect on cell viability at 10 uM; format: cell-based; settings: human, hek293, 10 µM

Sequence of Guanine nucleotide-binding protein G(i) subunit alpha-1 (Homo sapiens) (P63096 whole entry): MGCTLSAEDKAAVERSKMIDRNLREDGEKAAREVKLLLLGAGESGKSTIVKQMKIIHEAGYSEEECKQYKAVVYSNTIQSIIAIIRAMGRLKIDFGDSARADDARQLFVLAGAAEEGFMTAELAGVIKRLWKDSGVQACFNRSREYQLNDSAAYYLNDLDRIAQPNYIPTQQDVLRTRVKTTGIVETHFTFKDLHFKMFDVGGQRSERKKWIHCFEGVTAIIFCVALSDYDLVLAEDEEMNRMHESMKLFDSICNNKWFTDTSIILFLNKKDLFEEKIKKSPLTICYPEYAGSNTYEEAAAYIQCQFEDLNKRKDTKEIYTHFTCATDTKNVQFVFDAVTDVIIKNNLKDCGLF

SMILES | inhibition [1] [%] | inhibition [2] | Activity [3]
CC(=O)C1=C(C)NC(C(C#N)C#N)=C(C#N)[C@H]1c1ccccc1 | 40 | – | –
CCC[C@H]1C[C@](C)(C(=O)CNc2ccccn2)OC1=O | < 10 | – | –
CSCC[C@H](NC(=O)[C@H](CCCNC(=N)N)NC(=O)[C@H](CCCCN)NC(=O)[C@H](CO)NC(=O)[C@H](CCC(N)=O)NC(=O)[C@H](CO)NC(=O)[C@H](CCCCN)NC(=O)[C@H](C)NC(=O)[C@H](CC(C)C)NC(=O)[C@H](CC(C)C)NC(=O)[C@H](CC(=O)O)NC(=O)[C@H](Cc1ccccc1)NC(=O)[C@H](Cc1ccccc1)NC(=O)[C@H](CC(=O)O)NC(=O)[C@H](CCC(=O)O)NC(=O)[C@H](CCC(=O)O)NC(=O)CNC(=O)[C@H](CCSC)NC(=O)[C@@H](N)[C@@H](C)O)C(=O)N[C@@H](CC(=O)O)C(=O)N[C@@H](CC(=O)O)C(=O)N[C@@H](CCC(N)=O)C(=O)N[C@@H](CCCNC(=N)N)C(=O)N[C@H](C(=O)N[C@@H](CC(=O)O)C(=O)N[C@@H](CC(C)C)C(=O)N[C@@H](C)C(=O)N[C@@H](CCCCN)C(N)=O)C(C)C (H-TMGEEDFFDLLAKSQSKRMDDQRVDLAK-NH2) | – | Active | –
CC(=O)/C(=C(\C)O)[C@@H]1c2ccccc2O[C@H](C(F)(F)F)[C@@H]1[N+](=O)[O-] | 35 | – | –
SC1=C2CCCCC2=[N+](C[C@@H]2CCCO2)[C@@H](c2ccccc2)N1 | < 10 | – | –
O=[N+]([O-])[C-](/C=N/C1CCCCC1)/C=N/C1CCCCC1 | 32 | – | Non-toxic
CCc1ccc2c(C)nc(NC3=NC(C)(C)CC(C)=N3)nc2c1 | 50 | – | Non-toxic
Cc1nc(NC(=O)NCCC2=CSC3=NCCCN23)nn1C | 27 | – | –

More lines, main results first:

inhibition [1] [%] | inhibition [2] | SMILES | Activity [3]
< 10 | – | C1=C(/N=C/c2ccccc2)[N+](Cc2ccccc2)=CCO1 | –
25 | – | Cc1cccc(N[C@@]2(C(F)(F)F)NC(c3ccccc3)=NC2=O)n1 | –
< 10 | – | C/C(=N\c1ccc(O)cc1)c1sc2ccccc2c1O | –
< 10 | – | CC1=CC(C)(C)NC(Nc2nc(-c3ccccc3)c3ccccc3n2)=N1 | Toxic
